Assay type in all cases: functional, cell-based
The subject of one test is BGC-823. Kind of test: Cytotoxicity against human BGC823 cells after 96 hrs by MTT assay. To be noted: BGC-823, 96 h. In a few lines: (§1)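 Cells kept in RPMI 1640 with 10% FBS, 100 units/mL penicillin and 100 µg/mL streptomycin at 37 °C, humidified 5% CO2. Seeded at 1200 cells/well; compounds added after 24 h at five concentrations from DMSO stocks (0.1% DMSO final), three wells per concentration.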
For orientation: Tetrazolium dyes change colour on reduction, which living cells bring about.

The test system of the next test is HCT-8. Kind of test: Cytotoxicity against human HCT8 cells after 96 hrs by MTT assay. Conditions: HCT-8, 96 h. The gist of the method: as §1
The next test relates to A2780. Description: Cytotoxicity against human A2780 cells after 96 hrs by MTT assay. To be noted: A2780, 96 h. In a few lines: as §1
The subject of the next test is Bel-7402. Description: Cytotoxicity against human Bel7402 cells after 96 hrs by MTT assay. Conditions: Bel-7402, 96 h. The gist of the method:
as §1

The next test concerns WISH. Kind of test: Cytotoxicity against human WISH cells after 96 hrs by MTT assay. In a few lines:
as §1

The next test has as its system MCF7. Kind of test: Cytotoxicity against human MCF7 cells after 96 hrs by MTT assay. Conditions: MCF7, 96 h. The gist of the method:
as §1

For another test, the system named is A549. Description: Cytotoxicity against human A549 cells after 96 hrs by MTT assay. Conditions: A549, 96 h. The gist of the method:
as §1

What is called IC50 is the concentration needed to halve the response being measured. Read a high IC50 as a need for much substance. With `COc1ccc2c(ccc3c(-c4c(O)ccc5c4ccc4c(-c6c(O)cc(OC)c7c6ccc6cc(O)ccc67)c(O)cc(OC)c45)c(O)cc(OC)c32)c1`, the IC50 was 8.4 µM with BGC-823; 8 µM in the test with HCT-8; 8.1 µM with A2780; 8.2 µM with Bel-7402; greater than 15 µM in the test on WISH; 8.3 µM in the test with MCF7. In the test on A549, this compound displayed a concentration for half-maximal inhibition (IC50) of 11.6 µM.

Consider `COc1ccc2c(ccc3cc(O)cc(OC)c32)c1`, for which the IC50 in the test on BGC-823, in the test with HCT-8, in the test on A2780, with Bel-7402, in the test with WISH and in the test with MCF7 was greater than 5 µM each time. The IC50 with A549 was greater than 5 µM.

Take `COc1ccc2c(ccc3c(-c4c(O)cc(OC)c5c4ccc4cc(O)ccc45)c(O)cc(OC)c32)c1`: the half-maximal inhibitory concentration (IC50) in the test on BGC-823, with HCT-8, with A2780, with Bel-7402, with WISH and in the test with MCF7 was greater than 10.2 µM throughout. This compound also came in with an IC50 in the test on A549 greater than 10.2 µM.

`COC1=CC(=O)C(O)(CC(C)=O)c2ccc3cc(OC)ccc3c21` (stereo not drawn): the IC50 in the test with BGC-823, in the test with HCT-8, with A2780, in the test with Bel-7402, with WISH and in the test with MCF7 was greater than 15.3 µM in each case. The IC50 in the test on A549 was greater than 15.3 µM.

For `COc1ccc2c(ccc3c(-c4c(O)cc(OC)c5c4ccc4cc(OC)ccc45)c(O)cc(OC)c32)c1`, the IC50 in the test with BGC-823 worked out at 9.5 µM; in the test on HCT-8 it was 10.7 µM; in the test on A2780 it was 11 µM; with Bel-7402, 11.1 µM; in the test with WISH it was 5 µM; in the test with MCF7 it was 11.9 µM. The same compound yielded an IC50 in the test with A549 of 11.6 µM.

For `COC1=CC(=O)C(O)(CC(C)=O)c2ccc3cc(O)ccc3c21` (stereo not drawn), the IC50 with BGC-823, with HCT-8, in the test on A2780, in the test on Bel-7402, with WISH and in the test on MCF7 was greater than 16 µM each time. The IC50 in the test with A549 is greater than 16 µM.

Turning to `COc1cc(O)c(-c2c(O)cc(OC)c3c2ccc2cc(O)ccc23)c2ccc3cc(O)ccc3c12` [CIRRHOPETALANTHIN], the IC50 in the test with BGC-823 is 10.5 µM; in the test on HCT-8, 11.2 µM; in the test with A2780, 13.2 µM; with Bel-7402, 8.4 µM; with WISH it was greater than 22.7 µM; in the test with MCF7, 12.5 µM. Further, the IC50 with A549 came to 17.8 µM.

As for `COc1cc(O)cc2ccc3cc(O)ccc3c12` [FLAVANTHRININ], the IC50 in the test with BGC-823, in the test on HCT-8, in the test on A2780, in the test with Bel-7402, with WISH and in the test on MCF7 was greater than 20.8 µM each time. The IC50 with A549 was greater than 20.8 µM.

Take `CC[C@@]1(O)C(=O)OCc2c1cc1n(c2=O)Cc2cc3c(CN(C)C)c(O)ccc3nc2-1` [TOPOTECAN]: the IC50 with BGC-823 was determined as 4.4 µM; in the test with HCT-8 it was 1.5 µM; with A2780, 1.1 µM; with Bel-7402, 1.2 µM; in the test with WISH, 1.3 µM; in the test on MCF7, 1.9 µM. The same compound returned an IC50 in the test with A549 of 3.3 µM.
